Source: ChEMBL document CHEMBL2150950, “Effect of 4-aryl-2-methyl-5-nitro-1,4-dihydropyridine-3-carboxylates on the guinea pig papillary muscle and isolated human vena saphena magna that is used for coronary artery bypass grafting” (2011)
Active and inactive are the calls of the source. The calls are words filed in the database; no cut-off is given here.

Columns and labels:
[1] = (§1) Ionotropic effect in guinea pig ventricle papillary muscles assessed as lengthening of 25% repolarized cardiac action potential duration time at 10^-4 M by microelectrode technique relative to untreated control (reference value: 120 to 131 APD25 ms) in presence of 3.1 x 10^-6 M inward rectifier current blocker BaCl2; format: functional, Cavia porcellus
[2] = as §1, with “10%” for “25%”, “10^-7” for “10^-4”, “52” for “120”, “54 APD10” for “131 APD25”; format: functional, Cavia porcellus
[3] = Ionotropic effect in guinea pig right ventricle papillary muscles assessed as contraction force at 10^-6 M by force transduction assay relative to untreated control (reference value: 100%) in presence of 1 x 10^-6 M IKr channel blocker Sotalol; format: functional, Cavia porcellus, Heart right ventricle
[4] = Vasodilatory activity in human vena saphena magna assessed as reduction in phenylephrine-induced smooth muscle contraction at 10 uM; format: functional
In short: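 Saphenous vein rings came from 37 CABG patients. They were bathed in Tyrode's solution (mM: NaCl 137, KCl 5.4, CaCl2 1.8, MgCl2 0.9, Tris HCl 10, glucose 5; pH 7.4), equilibrated 45–60 min and washed every 15 min. Rings were precontracted with 10^-4 M phenylephrine, then given cumulative test agent at 10^-7 to 10^-4 M. Isometric relaxation was recorded, as means ± SE.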

[5] = Ionotropic effect in guinea pig right ventricle papillary muscles assessed as contraction force at 10^-7 M by force transduction assay relative to untreated control (reference value: 100%) in presence of 2 x 10^-5 M KATP channel blocker glibenclamide; format: functional, Cavia porcellus, Heart right ventricle
[6] = (§2) Ionotropic effect in guinea pig ventricle papillary muscles assessed as lengthening of 10% repolarized cardiac action potential duration time at 10^-7 M by microelectrode technique relative to untreated control (reference value: 52 to 54 APD10 ms) in presence of 2 x 10^-5 M KATP channel blocker glibenclamide; format: functional, Cavia porcellus
[7] = as §2, with “at 10^-4” for “at 10^-7”, “of 1” for “of 2”, “x 10^-6” for “x 10^-5”, “M IKr” for “M KATP”, “blocker Sotalol” for “blocker glibenclamide”; format: functional, Cavia porcellus
[8] = as §1, with “90%” for “25%”, “209” for “120”, “222 APD50” for “131 APD25”; format: functional, Cavia porcellus
[9] = Ionotropic effect in guinea pig right ventricle papillary muscles assessed as contraction force at 10^-7 M by force transduction assay relative to untreated control (reference value: 100%) in presence of 1 x 10^-6 M IKr channel blocker Sotalol; format: functional, Cavia porcellus, Heart right ventricle
[10] = as §2, with “25%” for “10%”, “120” for “52”, “131 APD25” for “54 APD10”; format: functional, Cavia porcellus
[11] = as §1, with “90%” for “25%”, “10^-7” for “10^-4”, “209” for “120”, “222 APD50” for “131 APD25”; format: functional, Cavia porcellus
[12] = as §1, with “50%” for “25%”, “10^-6” for “10^-4”, “180” for “120”, “192 APD50” for “131 APD25”; format: functional, Cavia porcellus
[13] = as §2, with “50%” for “10%”, “10^-6” for “10^-7”, “180” for “52”, “192 APD50” for “54 APD10”; format: functional, Cavia porcellus
[14] = as §2, with “at 10^-6” for “at 10^-7”, “of 1” for “of 2”, “x 10^-6” for “x 10^-5”, “M IKr” for “M KATP”, “blocker Sotalol” for “blocker glibenclamide”; format: functional, Cavia porcellus
[15] = Ionotropic effect in guinea pig ventricle papillary muscles assessed as lengthening of 50% repolarized cardiac action potential duration time at 10^-4 M by microelectrode technique relative to untreated control (reference value: 132 to 176 APD50 ms); format: functional, Cavia porcellus, Papillary muscle
[16] = Ionotropic effect in guinea pig right ventricle papillary muscles assessed as contraction force at 10^-7 M by force transduction assay relative to untreated control (reference value: 100%); format: functional, Cavia porcellus, Papillary muscle
[17] = Ionotropic effect in guinea pig ventricle papillary muscles assessed as lengthening of 25% repolarized cardiac action potential duration time at 10^-6 M by microelectrode technique relative to untreated control (reference value: 84 to 104 APD25 ms); format: functional, Cavia porcellus, Papillary muscle
[18] = Ionotropic effect in guinea pig right ventricle papillary muscles assessed as contraction force at 10^-7 M by force transduction assay relative to untreated control (reference value: 100%) in presence of 3.1 x 10^-6 M inward rectifier current blocker BaCl2; format: functional, Cavia porcellus, Heart right ventricle
[19] = as §2, with “10^-5” for “10^-7”; format: functional, Cavia porcellus
[20] = Ionotropic effect in guinea pig ventricle papillary muscles assessed as lengthening of 50% repolarized cardiac action potential duration time at 10^-7 M by microelectrode technique relative to untreated control (reference value: 132 to 176 APD50 ms); format: functional, Cavia porcellus, Papillary muscle

Compound: CCCOCCOC(=O)C1=C(C)NC=C([N+](=O)[O-])C1c1ccccc1OC(F)F (stereo not given)
- Time [1]: 158 ms
- Time [2]: 64.3 ms
- Activity [3]: 93.6%
- Activity [4]: Active
- Activity [5]: 103%
- Time [6]: 59.5 ms
- Time [7]: 55.7 ms
- Time [8]: 267.9 ms
- Activity [9]: 85%
- Time [10]: 141 ms
- Time [11]: 237 ms
- Time [12]: 224 ms
- Time [13]: 219 ms
- Time [14]: 49 ms
- Time [15]: 222 ms
- Activity [16]: 108%
- Time [17]: 118.6 ms
- Activity [18]: 111.4%
- Time [19]: 61 ms
- Time [20]: 188.5 ms
